Source: ChEMBL document CHEMBL4680068, “Towards a RIOK2 chemical probe: cellular potency improvement of a selective 2-(acylamino)pyridine series” (RSC Med Chem, 2021)
pIC50, pKd: −log10 of the molar value.

Experiments:
[1] = target: T1, Glycogen synthase kinase-3 alpha (Homo sapiens, UniProt P49840); test: Inhibition of recombinant human GSK3alpha S449A mutant (2 to end residues) using YRRAAVPPSPSLSR peptide as substrate incubated for 40 mins in presence of [gamma33P]ATP by radiometric scintillation analysis
T1 sequence (P49840 whole entry): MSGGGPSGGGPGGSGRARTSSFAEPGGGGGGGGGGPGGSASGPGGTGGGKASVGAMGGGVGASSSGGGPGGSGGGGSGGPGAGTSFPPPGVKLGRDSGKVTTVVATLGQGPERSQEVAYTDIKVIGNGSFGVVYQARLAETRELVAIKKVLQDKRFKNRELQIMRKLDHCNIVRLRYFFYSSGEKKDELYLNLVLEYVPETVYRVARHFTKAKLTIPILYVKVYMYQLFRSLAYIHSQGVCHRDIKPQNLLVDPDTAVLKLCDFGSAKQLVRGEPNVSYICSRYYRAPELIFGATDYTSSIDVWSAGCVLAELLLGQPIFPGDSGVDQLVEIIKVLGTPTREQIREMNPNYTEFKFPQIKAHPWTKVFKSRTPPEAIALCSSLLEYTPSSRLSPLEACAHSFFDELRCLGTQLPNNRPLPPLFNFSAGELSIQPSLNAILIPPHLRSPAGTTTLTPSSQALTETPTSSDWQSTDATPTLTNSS
Summary of the method: (§1)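 Orthogonal homogeneous enzymatic kinase assay, run by a contract provider. GSK3α activity was read as incorporation of radiolabelled ATP into a peptide substrate. ATP was at its Km.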

[2] = target: T2, Mitogen-activated protein kinase 10 (Homo sapiens, UniProt P53779); test: Inhibition of full length recombinant human MAPK10 using peptide substrate incubated for 40 mins in presence of [gamma33P]ATP by radiometric scintillation analysis
T2 sequence (P53779 whole entry): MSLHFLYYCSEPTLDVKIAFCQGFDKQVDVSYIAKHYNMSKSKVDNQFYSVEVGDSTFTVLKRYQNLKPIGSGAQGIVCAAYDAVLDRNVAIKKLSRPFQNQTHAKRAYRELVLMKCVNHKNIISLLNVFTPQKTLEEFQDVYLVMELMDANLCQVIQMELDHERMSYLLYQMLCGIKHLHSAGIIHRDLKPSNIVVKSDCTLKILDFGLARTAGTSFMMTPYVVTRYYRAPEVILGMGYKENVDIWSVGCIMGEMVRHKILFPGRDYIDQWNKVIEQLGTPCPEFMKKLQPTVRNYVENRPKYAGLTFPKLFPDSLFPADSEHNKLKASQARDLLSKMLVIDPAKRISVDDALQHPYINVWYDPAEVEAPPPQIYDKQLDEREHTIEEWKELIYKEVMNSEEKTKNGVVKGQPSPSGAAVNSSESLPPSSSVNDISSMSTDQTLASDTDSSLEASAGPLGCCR
Summary of the method: (§2)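 Eurofins radiometric enzymatic kinase assay run at the Km of ATP for each kinase. Activity was read as incorporation of radiolabelled ATP into a peptide substrate, in a homogeneous format.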

[3] = target: T3, Mitogen-activated protein kinase 8 (Homo sapiens, UniProt P45983); test: Inhibition of full length recombinant human MAPK8 using ATF2 as substrate incubated for 40 mins in presence of [gamma33P]ATP by radiometric scintillation analysis; summary of the method: as §2
T3 sequence (P45983 whole entry, the tested form may be a part): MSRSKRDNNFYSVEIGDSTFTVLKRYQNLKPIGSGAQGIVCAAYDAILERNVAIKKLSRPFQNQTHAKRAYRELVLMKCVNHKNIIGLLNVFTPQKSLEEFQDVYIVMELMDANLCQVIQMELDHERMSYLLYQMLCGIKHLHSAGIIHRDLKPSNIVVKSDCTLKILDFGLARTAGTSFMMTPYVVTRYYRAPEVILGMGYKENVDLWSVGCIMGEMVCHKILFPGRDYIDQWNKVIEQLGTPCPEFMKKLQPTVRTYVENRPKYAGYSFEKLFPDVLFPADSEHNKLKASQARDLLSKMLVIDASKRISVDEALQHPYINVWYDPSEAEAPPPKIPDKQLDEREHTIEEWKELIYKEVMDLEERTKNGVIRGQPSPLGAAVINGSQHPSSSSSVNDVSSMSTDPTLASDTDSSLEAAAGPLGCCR

[4] = target: T4, Homeodomain-interacting protein kinase 1 (Homo sapiens, UniProt Q86Z02); test: Inhibition of human HIPK1 (158 to 555 residues) using myelin ba as substrate incubated for 40 mins in presence of [gamma33P]ATP by radiometric scintillation analysis; summary of the method: as §2
T4 sequence (Q86Z02 whole entry, the tested form may be a part): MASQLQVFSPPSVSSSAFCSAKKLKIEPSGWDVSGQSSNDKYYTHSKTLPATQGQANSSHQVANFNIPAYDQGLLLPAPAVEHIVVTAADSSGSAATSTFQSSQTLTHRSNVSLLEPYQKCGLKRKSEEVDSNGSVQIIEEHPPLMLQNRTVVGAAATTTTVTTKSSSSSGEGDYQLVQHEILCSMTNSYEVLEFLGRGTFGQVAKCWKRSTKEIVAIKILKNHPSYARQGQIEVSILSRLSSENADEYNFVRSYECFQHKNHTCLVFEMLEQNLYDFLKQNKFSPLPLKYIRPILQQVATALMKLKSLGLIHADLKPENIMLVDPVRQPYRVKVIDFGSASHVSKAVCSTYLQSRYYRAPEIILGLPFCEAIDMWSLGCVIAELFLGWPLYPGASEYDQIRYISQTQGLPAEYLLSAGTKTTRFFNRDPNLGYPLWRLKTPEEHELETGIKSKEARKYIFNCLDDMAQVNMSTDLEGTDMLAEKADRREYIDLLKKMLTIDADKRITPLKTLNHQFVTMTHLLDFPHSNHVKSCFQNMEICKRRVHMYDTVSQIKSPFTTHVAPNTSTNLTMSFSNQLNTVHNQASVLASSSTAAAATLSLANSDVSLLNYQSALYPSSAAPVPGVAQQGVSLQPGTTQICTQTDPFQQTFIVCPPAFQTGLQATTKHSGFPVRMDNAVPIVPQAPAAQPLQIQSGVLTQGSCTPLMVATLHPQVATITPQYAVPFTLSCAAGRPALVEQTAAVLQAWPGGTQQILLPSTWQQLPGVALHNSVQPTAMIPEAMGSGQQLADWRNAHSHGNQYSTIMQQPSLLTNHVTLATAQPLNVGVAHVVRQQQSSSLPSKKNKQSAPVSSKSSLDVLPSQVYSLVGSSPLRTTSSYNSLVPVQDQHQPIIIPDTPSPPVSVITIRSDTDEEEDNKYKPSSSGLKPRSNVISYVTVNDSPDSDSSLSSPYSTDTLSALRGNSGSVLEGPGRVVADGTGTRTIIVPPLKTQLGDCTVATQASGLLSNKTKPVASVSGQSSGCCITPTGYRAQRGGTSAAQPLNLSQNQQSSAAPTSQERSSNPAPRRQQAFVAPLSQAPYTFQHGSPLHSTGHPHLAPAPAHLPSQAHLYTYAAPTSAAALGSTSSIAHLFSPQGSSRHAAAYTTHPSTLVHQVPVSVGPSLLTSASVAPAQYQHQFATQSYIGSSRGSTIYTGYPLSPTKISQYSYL

[5] = target: T5, SNF-related serine/threonine-protein kinase (Homo sapiens, UniProt Q9NRH2); test: Inhibition of recombinant human SNRK E97G/P116A mutant (1 to 505 residues) using KKLRRTLSFAEPG peptide as substrate incubated for 40 mins in presence of [gamma33P]ATP by radiometric scintillation analysis; summary of the method: as §2
T5 sequence (Q9NRH2 whole entry): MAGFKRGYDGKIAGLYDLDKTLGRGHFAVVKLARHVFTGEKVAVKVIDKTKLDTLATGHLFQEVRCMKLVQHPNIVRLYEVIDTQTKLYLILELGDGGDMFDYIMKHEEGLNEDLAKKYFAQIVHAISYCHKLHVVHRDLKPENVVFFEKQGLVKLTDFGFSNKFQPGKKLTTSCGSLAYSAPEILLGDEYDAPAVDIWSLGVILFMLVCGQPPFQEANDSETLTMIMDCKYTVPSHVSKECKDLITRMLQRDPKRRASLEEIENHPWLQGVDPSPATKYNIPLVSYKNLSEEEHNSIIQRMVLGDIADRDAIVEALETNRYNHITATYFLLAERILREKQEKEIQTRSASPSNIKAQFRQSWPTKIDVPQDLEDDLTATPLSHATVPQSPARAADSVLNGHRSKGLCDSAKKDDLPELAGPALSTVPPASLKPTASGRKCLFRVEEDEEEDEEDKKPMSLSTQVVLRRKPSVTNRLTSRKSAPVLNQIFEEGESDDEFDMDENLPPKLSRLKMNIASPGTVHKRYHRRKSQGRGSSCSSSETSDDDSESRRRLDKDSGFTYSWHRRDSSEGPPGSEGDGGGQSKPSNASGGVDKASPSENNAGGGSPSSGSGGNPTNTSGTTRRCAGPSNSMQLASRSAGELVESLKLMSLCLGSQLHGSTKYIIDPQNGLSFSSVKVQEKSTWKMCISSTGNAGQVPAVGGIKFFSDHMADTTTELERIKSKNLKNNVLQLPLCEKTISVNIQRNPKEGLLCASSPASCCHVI

[6] = target: Serine/threonine-protein kinase RIO2 (Homo sapiens, UniProt Q9BVS4); test: Displacement of tracer K5 from N-terminal nanoluciferase-tagged RIOK2 (unknown origin) expressed in HEK293 cells measured after 2 hrs by NanoBRET assay; assay type: cell-based
Serine/threonine-protein kinase RIO2, sequence (Q9BVS4 whole entry, the tested form may be a part): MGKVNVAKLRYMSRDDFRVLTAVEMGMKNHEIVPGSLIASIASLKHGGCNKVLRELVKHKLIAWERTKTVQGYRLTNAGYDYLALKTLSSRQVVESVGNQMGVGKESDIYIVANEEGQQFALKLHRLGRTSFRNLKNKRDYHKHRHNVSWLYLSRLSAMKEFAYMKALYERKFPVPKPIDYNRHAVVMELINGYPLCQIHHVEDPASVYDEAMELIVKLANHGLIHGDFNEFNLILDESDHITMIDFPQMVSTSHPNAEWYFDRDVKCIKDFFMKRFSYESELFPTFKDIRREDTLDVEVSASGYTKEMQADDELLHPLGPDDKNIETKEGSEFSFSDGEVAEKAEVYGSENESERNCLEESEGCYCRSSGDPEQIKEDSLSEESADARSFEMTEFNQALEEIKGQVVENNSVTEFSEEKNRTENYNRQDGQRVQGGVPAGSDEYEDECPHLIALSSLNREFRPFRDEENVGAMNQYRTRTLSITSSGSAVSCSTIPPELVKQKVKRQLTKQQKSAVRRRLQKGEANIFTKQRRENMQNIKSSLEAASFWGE

[7] = target: T4, Homeodomain-interacting protein kinase 1; test: Binding affinity to human HIPK1 (158 to 555 residues) using myelin ba as substrate incubated for 40 mins in presence of [gamma33P]ATP by radiometric scintillation analysis; summary of the method: as §2
[8] = target: T2, Mitogen-activated protein kinase 10; test: Binding affinity to full length recombinant human MAPK10 using peptide substrate incubated for 40 mins in presence of [gamma33P]ATP by radiometric scintillation analysis; summary of the method: as §2
[9] = target: T1, Glycogen synthase kinase-3 alpha; test: Binding affinity to recombinant human GSK3alpha S449A mutant (2 to end residues) using YRRAAVPPSPSLSR peptide as substrate incubated for 40 mins in presence of [gamma33P]ATP by radiometric scintillation analysis; summary of the method: as §1
[10] = target: T3, Mitogen-activated protein kinase 8; test: Binding affinity to full length recombinant human MAPK8 using ATF2 as substrate incubated for 40 mins in presence of [gamma33P]ATP by radiometric scintillation analysis; summary of the method: as §2
[11] = target: T5, SNF-related serine/threonine-protein kinase; test: Binding affinity to recombinant human SNRK E97G/P116A mutant (1 to 505 residues) using KKLRRTLSFAEPG peptide as substrate incubated for 40 mins in presence of [gamma33P]ATP by radiometric scintillation analysis; summary of the method: as §2

Compound | pIC50 [1] | pIC50 [2] | pIC50 [3] | pIC50 [4] | pIC50 [5] | pIC50 [6] | other results
COc1ccnc(NC(=O)Cc2ccc3ccccc3c2)c1 | 5.32 | 5.89 | < 5.00 | < 5.00 | < 5.00 | 5.28 | 
Cc1ccnc(NC(=O)CCc2ccc3ccccc3c2)c1 |  |  |  |  |  | < 4.52 | 
COc1ccc2cc([C@@H](C)C(=O)Nc3cc(C)ccn3)ccc2c1 |  |  |  |  |  | 5.12 | 
CCc1ccnc(NC(=O)Cc2ccc3ccccc3c2)c1 |  |  |  |  |  | 4.84 | 
COc1ccnc(NC(=O)[C@@H](C)c2ccc3cc(OC)ccc3c2)c1 |  |  |  |  |  | 5.28 | 
COc1ccc2cc([C@H](C)C(=O)Nc3cc(C)ccn3)ccc2c1 | 5.35 | 5.29 | < 5.00 | < 5.00 | < 5.00 | 5.18 | 
O=C(Cc1ccc2ccccc2c1)Nc1cc(Cl)ccn1 | 6.07 | 6.28 | < 5.00 | < 5.00 | < 5.00 | 5.30 | 
Cc1ccnc(NC(=O)Cc2ccc3c(c2)OCO3)c1 |  |  |  |  |  | < 4.52 | 
O=C(Cc1ccc2ccccc2c1)Nc1cc(C(F)(F)F)ccn1 |  |  |  |  |  | 5.12 | 
Cc1ccnc(NC(=O)Cc2ccc3ccccc3c2)c1 | 5.28 | 5.33 | < 5.00 | < 5.00 | < 5.00 |  | pKd [7]: 5.96; pKd [8]: 6.47; pKd [9]: 6.06; pKd [10]: 6.66; pKd [11]: 6.05
O=C(Cc1ccc2ccccc2c1)Nc1cc(Br)ccn1 |  |  |  |  |  | 4.87 | 
COc1ccnc(NC(=O)Cc2ccc(C)c(C)c2)c1 |  |  |  |  |  | 4.55 | 
Cc1ccnc(NC(=O)COc2ccc3ccccc3c2)c1 |  |  |  |  |  | < 4.52 | 
Cc1ccnc(NC(=O)Cc2ccc3c(c2)OCCO3)c1 |  |  |  |  |  | < 4.52 | 
COc1ccnc(NC(=O)Cc2ccc(-c3ccccc3)cc2)c1 |  |  |  |  |  | 5.12 | 
COc1ccc2cc(C(C)C(=O)Nc3cc(C)ccn3)ccc2c1 (racemic) | 5.72 | 6.11 | < 5.00 | < 5.00 | < 5.00 | 5.28 | 
